Reference: ChEMBL document CHEMBL2203123, “Synthesis and biological evaluation of some hydrazone derivatives as new anticandidal and anticancer agents” (Eur J Med Chem, 2012)
Values after ≈ are worked out from the molar mass of the structure shown.

How the values were obtained:
[1] = Genotoxicity against Salmonella typhimurium TA1535/pSK1002 assessed as induction ratio at 5 mg/ml by umuC assay in presence of S9 fraction; format: toxicity, organism-based; conditions: salmonella enterica subsp. enterica serovar typhimurium, Salmonella typhimurium TA1535/pSK1002 with S9 fraction
Procedure, shortened: (§1)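 umuC Easy CS: TA1535/pSK1002 grown overnight in ampicillin TG medium at 37 °C, then exposed 2 h at 37 °C to compounds at 5, 2.5, 1.25, 0.63 mg/mL with or without S9. Diluted into fresh medium for 2 h growth (OD600), then β-galactosidase with ONPG 30 min at 28 °C, OD420. Positive controls 2-aminoanthracene (+S9), […] (−S9).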

NIH3T3 = assay: Cytotoxicity against mouse NIH/3T3 cells after 24 hrs by XTT assay; format: cell-based; conditions: NIH3T3, 24 h
Procedure, shortened: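 Mouse NIH3T3 fibroblasts grown in DMEM with fetal calf serum, penicillin/streptomycin, 37 °C, 5% CO2; 20,000 cells/well, treated after 24 h with 0.00316 µM-10 mM compound for 24 h. Viability via XTT (3 h, OD 480 nm, reference 680 nm); % inhibition computed and IC50 fitted by non-linear regression.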

[2] = Genotoxicity against Salmonella typhimurium TA1535/pSK1002 assessed as induction ratio at 2.5 mg/ml by umuC assay in absence of S9 fraction; format: toxicity, organism-based; conditions: salmonella enterica subsp. enterica serovar typhimurium, Salmonella typhimurium TA1535/pSK1002 without S9 fraction; procedure, shortened: as §1
[3] = Genotoxicity against Salmonella typhimurium TA1535/pSK1002 assessed as induction ratio at 5 mg/ml by umuC assay in absence of S9 fraction; format: toxicity, organism-based; conditions: salmonella enterica subsp. enterica serovar typhimurium, Salmonella typhimurium TA1535/pSK1002 without S9 fraction; procedure, shortened: as §1
Salmonella typhimurium [4] = assay: Genotoxicity against Salmonella typhimurium TA1535/pSK1002 assessed as growth factor ratio at 5 mg/ml by umuC assay in presence of S9 fraction; format: toxicity, organism-based; conditions: salmonella enterica subsp. enterica serovar typhimurium; procedure, shortened: as §1
[5] = Genotoxicity against Salmonella typhimurium TA1535/pSK1002 assessed as induction ratio at 0.63 mg/ml by umuC assay in presence of S9 fraction; format: toxicity, organism-based; conditions: salmonella enterica subsp. enterica serovar typhimurium, Salmonella typhimurium TA1535/pSK1002 with S9 fraction; procedure, shortened: as §1
Salmonella typhimurium [6] = assay: Genotoxicity against Salmonella typhimurium TA1535/pSK1002 assessed as growth factor ratio at 2.5 mg/ml by umuC assay in absence of S9 fraction; format: toxicity, organism-based; conditions: salmonella enterica subsp. enterica serovar typhimurium; procedure, shortened: as §1
Salmonella typhimurium [7] = assay: Genotoxicity against Salmonella typhimurium TA98 assessed as fold increase in revertants at 5 mg/ml after 90 mins by Ames MPF test in presence of S9 fraction relative to baseline; format: toxicity, organism-based; conditions: salmonella enterica subsp. enterica serovar typhimurium, s9, 1.5 h
Procedure, shortened: (§2)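 Ames MPF fluctuation test, TA98 and TA100: overnight cultures reincubated 90 min, then exposed 90 min at 37 °C to compounds at 0.156-5 mg/mL (in DMSO) with or without 4.5% v/v S9; indicator medium added, 48 wells per sample scored yellow after 48 h, triplicate. Fold over baseline = mean positive wells / (mean of DMSO control + 1 SD).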

Salmonella typhimurium [8] = assay: Genotoxicity against Salmonella typhimurium TA100 assessed as fold increase in revertants at 2.5 mg/ml after 90 mins by Ames MPF test in absence of S9 fraction relative to baseline; format: toxicity, organism-based; conditions: salmonella enterica subsp. enterica serovar typhimurium, 1.5 h; procedure, shortened: as §2
Salmonella typhimurium [9] = assay: Genotoxicity against Salmonella typhimurium TA100 assessed as fold increase in revertants at 1.25 mg/ml after 90 mins by Ames MPF test in presence of S9 fraction relative to baseline; format: toxicity, organism-based; conditions: salmonella enterica subsp. enterica serovar typhimurium, s9, 1.5 h; procedure, shortened: as §2
Salmonella typhimurium [10] = assay: Genotoxicity against Salmonella typhimurium TA100 assessed as fold increase in revertants at 5 mg/ml after 90 mins by Ames MPF test in presence of S9 fraction relative to baseline; format: toxicity, organism-based; conditions: salmonella enterica subsp. enterica serovar typhimurium, s9, 1.5 h; procedure, shortened: as §2
Salmonella typhimurium [11] = assay: Genotoxicity against Salmonella typhimurium TA100 assessed as fold increase in revertants at 2.5 mg/ml after 90 mins by Ames MPF test in presence of S9 fraction relative to baseline; format: toxicity, organism-based; conditions: salmonella enterica subsp. enterica serovar typhimurium, s9, 1.5 h; procedure, shortened: as §2
Salmonella typhimurium [12] = assay: Genotoxicity against Salmonella typhimurium TA98 assessed as fold increase in revertants at 0.156 mg/ml after 90 mins by Ames MPF test in presence of S9 fraction relative to baseline; format: toxicity, organism-based; conditions: salmonella enterica subsp. enterica serovar typhimurium, s9, 1.5 h; procedure, shortened: as §2
Salmonella typhimurium [13] = assay: Genotoxicity against Salmonella typhimurium TA98 assessed as fold increase in revertants at 1.25 mg/ml after 90 mins by Ames MPF test in absence of S9 fraction relative to baseline; format: toxicity, organism-based; conditions: salmonella enterica subsp. enterica serovar typhimurium, 1.5 h; procedure, shortened: as §2
Salmonella typhimurium [14] = assay: Genotoxicity against Salmonella typhimurium TA98 assessed as fold increase in revertants at 0.3125 mg/ml after 90 mins by Ames MPF test in absence of S9 fraction relative to baseline; format: toxicity, organism-based; conditions: salmonella enterica subsp. enterica serovar typhimurium, 1.5 h; procedure, shortened: as §2
Candida albicans = assay: Antifungal activity against Candida albicans ATCC 90028 after 24 hrs by microdilution susceptibility assay; format: functional; conditions: ATCC 90028, 24 h
Procedure, shortened: (§3)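 Broth microdilution in Mueller Hinton Broth, compounds from DMSO stocks diluted serially; inocula standardized to 10^6 CFU/mL (McFarland 0.5) from overnight MHB cultures. Plates held 37 °C for 24 h; MIC taken as first well without turbidity, aided by 1% tetrazolium violet added for 3 h at 37 °C. Ketoconazole reference.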

Salmonella typhimurium [15] = assay: Genotoxicity against Salmonella typhimurium TA98 assessed as fold increase in revertants at 0.625 mg/ml after 90 mins by Ames MPF test in presence of S9 fraction relative to baseline; format: toxicity, organism-based; conditions: salmonella enterica subsp. enterica serovar typhimurium, s9, 1.5 h; procedure, shortened: as §2
Salmonella typhimurium [16] = assay: Genotoxicity against Salmonella typhimurium TA100 assessed as fold increase in revertants at 0.625 mg/ml after 90 mins by Ames MPF test in presence of S9 fraction relative to baseline; format: toxicity, organism-based; conditions: salmonella enterica subsp. enterica serovar typhimurium, s9, 1.5 h; procedure, shortened: as §2
Salmonella typhimurium [17] = assay: Genotoxicity against Salmonella typhimurium TA98 assessed as fold increase in revertants at 2.5 mg/ml after 90 mins by Ames MPF test in absence of S9 fraction relative to baseline; format: toxicity, organism-based; conditions: salmonella enterica subsp. enterica serovar typhimurium, 1.5 h; procedure, shortened: as §2
Nakaseomyces glabratus = assay: Antifungal activity against Candida glabrata Osmangazi University clinical isolate after 24 hrs by microdilution susceptibility assay; format: functional; procedure, shortened: as §3
Salmonella typhimurium [18] = assay: Genotoxicity against Salmonella typhimurium TA100 assessed as fold increase in revertants at 0.625 mg/ml after 90 mins by Ames MPF test in absence of S9 fraction relative to baseline; format: toxicity, organism-based; conditions: salmonella enterica subsp. enterica serovar typhimurium, 1.5 h; procedure, shortened: as §2
Salmonella typhimurium [19] = assay: Genotoxicity against Salmonella typhimurium TA1535/pSK1002 assessed as growth factor ratio at 0.63 mg/ml by umuC assay in presence of S9 fraction; format: toxicity, organism-based; conditions: salmonella enterica subsp. enterica serovar typhimurium; procedure, shortened: as §1
[20] = Genotoxicity against Salmonella typhimurium TA1535/pSK1002 assessed as induction ratio at 1.25 mg/ml by umuC assay in absence of S9 fraction; format: toxicity, organism-based; conditions: salmonella enterica subsp. enterica serovar typhimurium, Salmonella typhimurium TA1535/pSK1002 without S9 fraction; procedure, shortened: as §1
Salmonella typhimurium [21] = assay: Genotoxicity against Salmonella typhimurium TA1535/pSK1002 assessed as growth factor ratio at 1.25 mg/ml by umuC assay in absence of S9 fraction; format: toxicity, organism-based; conditions: salmonella enterica subsp. enterica serovar typhimurium; procedure, shortened: as §1
Salmonella typhimurium [22] = assay: Genotoxicity against Salmonella typhimurium TA98 assessed as fold increase in revertants at 0.625 mg/ml after 90 mins by Ames MPF test in absence of S9 fraction relative to baseline; format: toxicity, organism-based; conditions: salmonella enterica subsp. enterica serovar typhimurium, 1.5 h; procedure, shortened: as §2
Salmonella typhimurium [23] = assay: Genotoxicity against Salmonella typhimurium TA98 assessed as fold increase in revertants at 5 mg/ml after 90 mins by Ames MPF test in absence of S9 fraction relative to baseline; format: toxicity, organism-based; conditions: salmonella enterica subsp. enterica serovar typhimurium, 1.5 h; procedure, shortened: as §2
Salmonella typhimurium [24] = assay: Genotoxicity against Salmonella typhimurium TA100 assessed as fold increase in revertants at 5 mg/ml after 90 mins by Ames MPF test in absence of S9 fraction relative to baseline; format: toxicity, organism-based; conditions: salmonella enterica subsp. enterica serovar typhimurium, 1.5 h; procedure, shortened: as §2

Row | SMILES | fold induction at 5 mg/ml [1] | IC50 (NIH3T3) | fold induction at 2.5 mg/ml [2] | fold induction at 5 mg/ml [3] | Ratio (Salmonella typhimurium [4]) | fold induction at 0.63 mg/ml [5] | Ratio (Salmonella typhimurium [6]) | fold change (FC) (Salmonella typhimurium [7]) | fold change (FC) (Salmonella typhimurium [8]) | fold change (FC) (Salmonella typhimurium [9]) | fold change (FC) (Salmonella typhimurium [10]) | fold change (FC) (Salmonella typhimurium [11]) | fold change (FC) (Salmonella typhimurium [12]) | fold change (FC) (Salmonella typhimurium [13]) | fold change (FC) (Salmonella typhimurium [14]) | MIC (Candida albicans) | fold change (FC) (Salmonella typhimurium [15]) | fold change (FC) (Salmonella typhimurium [16]) | fold change (FC) (Salmonella typhimurium [17]) | MIC (Nakaseomyces glabratus) | further results
1 | Cn1nnnc1SCC(=O)N/N=C/c1ccc(O)cc1 | 0.419 | 632 µM | 0.979 | 0.661 | 2.139 | 0.797 | 1.397 | 0.63 | 0.33 | 0.59 | 0.82 | 0.63 | 0.32 | 0.13 | 0.13 | 1000 µg/mL (≈ 3420 µM) | 0.32 | 0.7 | 0.13 | 1000 µg/mL (≈ 3420 µM) | fold change (FC) (Salmonella typhimurium [18]): 0.66; Ratio (Salmonella typhimurium [19]): 1.13; fold induction at 1.25 mg/ml [20]: 0.99; Ratio (Salmonella typhimurium [21]): 1.098; fold change (FC) (Salmonella typhimurium [22]): 0.13; fold change (FC) (Salmonella typhimurium [23]): 0.26; fold change (FC) (Salmonella typhimurium [24]): 0
2 | COc1ccc(/C=N/NC(=O)CSc2nnnn2C)cc1 | 0.568 | > 10000 µM | 1.04 | 0.763 | 2.261 | 0.814 | 1.166 | 0.84 | 0.6 | 0.81 | 0.5 | 0.62 | 0.42 | 0.33 | 0.16 | 500 µg/mL (≈ 1630 µM) | 0.32 | 0.89 | 0.33 | 500 µg/mL (≈ 1630 µM) | fold change (FC) (Salmonella typhimurium [18]): 0.3; Ratio (Salmonella typhimurium [19]): 1.117; fold induction at 1.25 mg/ml [20]: 1.12; Ratio (Salmonella typhimurium [21]): 1.137; fold change (FC) (Salmonella typhimurium [22]): 0.65; fold change (FC) (Salmonella typhimurium [23]): 0.33; fold change (FC) (Salmonella typhimurium [24]): 0.5
3 | Cn1nnnc1SCC(=O)N/N=C/c1ccccc1F | 0.284 | 2000 µM | 0.779 | 0.321 | 2.579 | 0.936 | 1.559 | 1.14 | 0.17 | 0.88 | 0.58 | 0.95 | 0.29 | 0.32 | 1.59 | 500 µg/mL (≈ 1700 µM) | 1 | 0.66 | 0.95 | 250 µg/mL (≈ 849 µM) | fold change (FC) (Salmonella typhimurium [18]): 0.23; Ratio (Salmonella typhimurium [19]): 0.935; fold induction at 1.25 mg/ml [20]: 1.02; Ratio (Salmonella typhimurium [21]): 1.084; fold change (FC) (Salmonella typhimurium [22]): 0.64; fold change (FC) (Salmonella typhimurium [23]): 1.59; fold change (FC) (Salmonella typhimurium [24]): 0.17
